Source: ChEMBL document CHEMBL1139618, “The synthesis of substituted bipiperidine amide compounds as CCR3 ligands: antagonists versus agonists” (Bioorg Med Chem Lett, 2005)
Several values for one entry are separate records, joined by “and”; a condition that tells them apart may be missing. Identical values can stand only once.

Assays:
[1] = biological target: T1, C-C chemokine receptor type 3 (Homo sapiens) (UniProt P51677); experiment: In vitro binding activity against C-C chemokine receptor type 3 using [35S]GTP-gamma-S, as radioligand at 1 uM; assay type: functional
T1 sequence (whole entry): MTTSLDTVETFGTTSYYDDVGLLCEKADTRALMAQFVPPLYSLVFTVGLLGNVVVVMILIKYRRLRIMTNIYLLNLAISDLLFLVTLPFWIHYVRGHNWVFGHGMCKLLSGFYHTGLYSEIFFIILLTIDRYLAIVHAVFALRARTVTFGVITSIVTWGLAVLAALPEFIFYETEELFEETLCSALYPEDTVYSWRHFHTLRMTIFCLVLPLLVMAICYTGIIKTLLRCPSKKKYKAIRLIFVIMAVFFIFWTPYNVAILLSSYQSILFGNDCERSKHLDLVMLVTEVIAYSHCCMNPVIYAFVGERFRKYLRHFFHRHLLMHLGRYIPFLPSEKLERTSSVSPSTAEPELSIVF

[2] = biological target: T2, C-C chemokine receptor type 3 (Homo sapiens, UniProt P51677); experiment: (§1) In vitro binding activity against C-C chemokine receptor type 3 using [35S]GTP-gamma-S, as radioligand; assay type: functional
T2 sequence (P51677 whole entry): T1 sequence (whole entry)

[3] = biological target: T1, C-C chemokine receptor type 3 (Homo sapiens); experiment: In vitro percent increase over basal binding of [35S]-GTP-gamma S against C-C chemokine receptor type 3 at 10 uM; assay type: functional
Summary of the method: (§2)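 [³⁵S]GTPγS binding to CCR3 receptor-membrane preparations in excess GDP, testing for agonism. E_max % is the percent rise over basal [³⁵S]GTPγS binding at 10 μM compound, expressed as a percent of the maximal response to 100 nM eotaxin.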

[4] = biological target: T1, C-C chemokine receptor type 3 (Homo sapiens); experiment: In vitro percent increase over basal binding of [35S]-GTP-gamma S against C-C chemokine receptor type 3; assay type: functional; summary of the method: as §2
[5] = biological target: T1, C-C chemokine receptor type 3 (Homo sapiens); experiment: In vitro percent inhibition against C-C chemokine receptor type 3 using [35S]GTP-gamma-S, as radioligand at 1 uM; assay type: functional
[6] = biological target: T1, C-C chemokine receptor type 3 (Homo sapiens); experiment: In vitro percent inhibition against C-C chemokine receptor type 3 using [35S]GTP-gamma-S, as radioligand; at 1 uM; assay type: functional
[7] = Inhibitory concentration against CREM 3 cell line using calcium flux assay at 37 C at 7.4 pH with compound dissolved in DMSO; assay type: functional, cell-based; details: CREM3
Summary of the method: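 CREM3 cells (rat Y3 line transfected with human CCR3) were used at 37 °C. Compounds were dissolved in DMSO and diluted in pH 7.4 HBSS containing HEPES, BSA and probenecid.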

[8] = In vivo Area under curve in rat at 3 mg/kg after IV administration; assay type: ADME, organism-based; parameters: dose 3 mg/kg, route intravenous
[9] = biological target: T1, C-C chemokine receptor type 3 (Homo sapiens); experiment: as §1; assay type: functional; details: concentration not given here

Row | Ki [2] | Structure (SMILES) | other results
1 |  | O=C(NCC1CCCN(C2CCN(Cc3ccccc3Cl)CC2)C1)c1ccc2ncccc2c1 (stereo not drawn) | inhibition [1]: 36%
2 | 391 nM | O=C(NCC1CCCN(C2CCN(Cc3cc(Cl)ccc3Cl)CC2)C1)c1ccc2ncccc2c1 (stereo not drawn) | Emax [3]: 45%
3 | 34 nM | O=C(NCC1CCCN(C2CCN(Cc3ccc(Cl)c(Cl)c3)CC2)C1)c1nccc2ccccc12 (stereo not drawn) | 
4 | 60 nM | Cc1ccccc1C(=O)NCC1CCCN(C2CCN(Cc3ccc(Cl)c(Cl)c3)CC2)C1 (stereo not drawn) | 
5 | 74 nM | CC(c1ccc(Cl)c(Cl)c1)N1CCC(N2CCCC(CNC(=O)c3ccc4ncccc4c3)C2)CC1 (stereo not drawn) | Emax [3]: -12%
6 | 7.3 nM | CC1CN(Cc2ccc(Cl)c(Cl)c2)CCC1N1CCCC(CNC(=O)c2ccc3ncccc3c2)C1 (stereo not drawn) | Emax [4]: 96%
7 | 47 nM | O=C(NCC1CCCN(C2CCN(Cc3ccc(Cl)c(Cl)c3)CC2)C1)c1ccc2nc[nH]c2c1 (stereo not drawn) | 
8 | 767 nM | O=C(NCC1CCCN(C2CCN(C(=O)Cc3ccc(Cl)c(Cl)c3)CC2)C1)c1ccc2ncccc2c1 (stereo not drawn) | 
9 | 533 nM | CC(=O)NCC1CCCN(C2CCN(Cc3ccc(Cl)c(Cl)c3)CC2)C1 (stereo not drawn) | 
10 | 50 nM | CC1(N2CCCC(CNC(=O)c3ccc4ncccc4c3)C2)CCN(Cc2ccc(Cl)c(Cl)c2)CC1 (stereo not drawn) | Emax [4]: 8%
11 | 29 nM | O=C(NCC1CCCN(C2CCN(Cc3ccc(Cl)c(Cl)c3)CC2)C1)c1ccc2[nH]ccc2c1 (stereo not drawn) | 
12 | 86 nM | Cc1ccccc1CC(=O)NCC1CCCN(C2CCN(Cc3ccc(Cl)c(Cl)c3)CC2)C1 (stereo not drawn) | 
13 |  | O=C(Nc1ccc(Cl)c(Cl)c1)NN1CCC(N2CCCC(CNC(=O)c3ccc4ncccc4c3)C2)CC1 (stereo not drawn) | inhibition [5]: 6%
14 | 398 nM | O=C(NCC1CCCN(C2CCN(Cc3cc(Cl)cc(Cl)c3)CC2)C1)c1ccc2ncccc2c1 (stereo not drawn) | Emax [3]: 45%
15 | 80 nM | O=C(NCC1CCCN(C2CCN(Cc3ccc(Cl)c(Cl)c3)CC2)C1)c1ccnc2ccccc12 (stereo not drawn) | 
16 | 36 nM | O=C(NCC1CCCN(C2CCN(Cc3ccc(Cl)c(Cl)c3)CC2)C1)c1cccc2[nH]ccc12 (stereo not drawn) | 
17 |  | O=C(NCC1CCCN(C2CCN(C(=O)c3ccc(Cl)c(Cl)c3)CC2)C1)c1ccc2ncccc2c1 (stereo not drawn) | inhibition [6]: 20%
18 |  | O=C(NCC1CCCN(C2CCN(CC3CCCCC3)CC2)C1)c1ccc2ncccc2c1 (stereo not drawn) | inhibition [5]: 17%
19 | 58 nM | O=C(NCC1CCCN(C2CCN(Cc3ccc(Cl)c(Cl)c3)CC2)C1)c1cccc2ccccc12 (stereo not drawn) | 
20 | 48 nM | O=C(NCC1CCCN(C2CCN(Cc3ccc(Cl)c(Cl)c3)CC2)C1)c1ccc2ccccc2c1 (stereo not drawn) | 
21 | 180 nM | O=C(NCC1CCCN(C2CCN(CCc3ccc(Cl)c(Cl)c3)CC2)C1)c1ccc2ncccc2c1 (stereo not drawn) | Emax [3]: 2%
22 | 92 nM | COc1ccccc1C(=O)NCC1CCCN(C2CCN(Cc3ccc(Cl)c(Cl)c3)CC2)C1 (stereo not drawn) | 
23 | 95 nM | O=C(NCC1CCCN(C2CCN(Cc3ccc(Cl)cc3)CC2)C1)c1ccc2ncccc2c1 (stereo not drawn) | Emax [3]: -8%
24 | 23 nM | O=C(NCC1CCCN(C2CCN(Cc3ccc(Cl)c(Cl)c3)CC2)C1)c1ccc2ncccc2c1 (stereo not drawn) | IC50 [7]: 215 nM; Emax [3]: -7%; AUC [8]: 264 ng·h/mL
25 | 107 nM | O=C(NCC1CCCN(C2CCN(Cc3ccc(Cl)c(Cl)c3)CC2)C1)C1CCCCC1 (stereo not drawn) | 
26 |  | O=C(NCC1CCCN(C2CCN(Cc3ccc(Cl)c(Cl)c3)CC2)C1)c1ccccc1Cl (stereo not drawn) | inhibition [9]: 27%
27 | 30 nM and 36 nM | O=C(NCC1CCCN(C2CCN(Cc3ccc(Cl)c(Cl)c3)CC2)C1)c1cccc2cccnc12 (stereo not drawn) | 
28 | 99 nM | O=C(NCC1CCCN(C2CCN(Cc3ccc(Cl)c(Cl)c3)CC2)C1)c1cnnc2ccccc12 (stereo not drawn) | 
